The list is not random: actives were taken first. Their share in the collection is about 2.7%.
CSN inh: CSN deneddylation inhibition; Purified CSN, SCF-Nedd8-OG deneddylation, fluorescence polarization; inhibition, % at 12.5 µM; 0.38% of 360,000 active; AID 651999;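 active means pattern-corrected inhibition above about 35%, with an unprinted fluorescence ratio check between 0.5 and 1.5, limit read from the data, passing the limit was not always enough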;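 further: 0% = enzyme with substrate and 100% = substrate without enzyme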
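assay system = purified human Csn5 enzyme expressed in HEK293T cells | amount = 0.24 nM enzyme | buffer or medium = Tris/NaCl/DTT buffer, pH 7.5 | reagent = 10 nM SCFSkp2-Nedd8OG | compound = one concentration, 12.5 µM, 0.25% DMSO | times = 90 min reaction at room temperature | signal = FP | read-out basis = % inhibition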
NadD block: inhibitors of Staphylococcus aureus NadD | purified NadD enzyme, colorimetric absorbance read-out | inhibition, % at 20 µM | 0.78% of 360,000 active; in the data active means inhibition above about 26%
TPT1 inhibitor: inhibitors of Candida albicans tRNA 2'-phosphotransferase TPT1. recombinant caTPT1, FP RNA substrate dephosphorylation. inhibition, % at 5 µM. 0.81% of 300,000 active. AID 1962;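 active means inhibition above the mean of all tested compounds plus 3 SD, set per screening campaign, cut at about 24% in these data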;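 further: plate controls were DMSO alone for no effect and ferristatin control at 100 nM for full effect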
Rpn11 block: inhibitors of human proteasome Rpn11 | human 26S proteasome, Ub4-pepOG fluorescence polarization; 20S core pre-blocked with epoxomicin | inhibition, % at 20 µM | 0.59% of 360,000 active;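 active means inhibition at 20 µM, scaled to each plate's controls, above about 33%, limit read from the data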
HNF4A DNA FP: change in binding of human HNF4 alpha to DNA | P41235 | HNF4a-FITC DNA binding, fluorescence polarization, 1 h | activity change, % at 10 µM | 0.3% of 360,000 active | AID 1224865; in the data active means activity change above about 30%, passing the limit was not always enough
PP1 inh: blocks human PP1-alpha phosphatase, a PP5 counter-screen | purified PP1alpha, OMFP fluorescence | inhibition, % at 6.7 µM | P62136 | 0.9% of 320,000 active | AID 2235;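 active means inhibition above the mean inhibition of all tested compounds plus 3 SD, computed separately for each screening campaign, cut at about 15% in these data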
Target sequence (P62136 whole entry, looked up): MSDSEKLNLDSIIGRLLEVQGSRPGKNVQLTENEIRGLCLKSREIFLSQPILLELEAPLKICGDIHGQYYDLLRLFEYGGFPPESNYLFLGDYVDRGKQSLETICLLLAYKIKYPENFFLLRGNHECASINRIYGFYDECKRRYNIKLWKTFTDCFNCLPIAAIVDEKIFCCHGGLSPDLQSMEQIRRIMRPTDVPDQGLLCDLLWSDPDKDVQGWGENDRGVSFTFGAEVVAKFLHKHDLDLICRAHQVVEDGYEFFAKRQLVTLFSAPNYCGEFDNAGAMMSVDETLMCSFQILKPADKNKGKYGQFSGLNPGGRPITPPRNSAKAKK
An asterisk follows results filed as active.

`CCN(CC(=O)Nc1c(F)cccc1F)C(=O)c1cccc(S(=O)(=O)N2CCCc3ccccc32)c1` gave CSN inh 2.8, NadD block 2.2, Rpn11 block -6.0 and HNF4A DNA FP 2.7.
`Oc1ccc(/C=N/Nc2cc(N3CCCC3)nc(N3CCCC3)n2)cc1O` gave CSN inh 2.1, NadD block 36.4*, TPT1 inhibitor 2.2, Rpn11 block 2.4, HNF4A DNA FP 1.6 and PP1 inh 12.8.
`COc1cc(NS(=O)(=O)c2ccc(NC(=O)/C(=C\c3ccccc3OC)NC(=O)c3ccccc3)cc2)nc(OC)n1` gave CSN inh 1.1, NadD block 30.7*, TPT1 inhibitor -3.7, Rpn11 block -3.6, HNF4A DNA FP -1.0 and PP1 inh 2.2.
CCOc1ccc(-c2ccc(/C=C3/C(=N)N4C(C)=CSC4=NC3=O)o2)c([N+](=O)[O-])c1 was read as CSN inh 3.3, NadD block 32.3*, TPT1 inhibitor 16.5, Rpn11 block 15.5, HNF4A DNA FP -0.2 and PP1 inh 5.8.
CCOc1ccc(NC(=O)c2c[nH]n3c(=O)cc(C4CCN(C(=O)OC(C)(C)C)CC4)nc23)cc1 was read as CSN inh 0.6, NadD block 21.3, TPT1 inhibitor -1.1, Rpn11 block 2.5, HNF4A DNA FP -4.0 and PP1 inh 16.2*.
For Cc1cc(C(=O)NC2CCC(O)CC2)c(C)o1 (centres undefined) the results were CSN inh 88.6*, NadD block -2.6, Rpn11 block -1.3 and HNF4A DNA FP -1.1.
Screening O=C(/C=C/c1ccc([N+](=O)[O-])cc1)N1CCN(S(=O)(=O)c2ccccc2)CC1 returned CSN inh 47.1*, NadD block -2.2, Rpn11 block -2.9, HNF4A DNA FP 2.9 and PP1 inh -0.4.
Screening CN(C(=O)c1cccc(NC(=O)Cc2ccc(NC(=O)C3CCN(C(=O)CCc4ccccc4)CC3)cc2)c1)C1CCCCC1 returned CSN inh 3.0, NadD block 15.3, Rpn11 block 7.3 and HNF4A DNA FP 1.1.
COc1ccnc2c1c(=O)n(Cc1ccc(Cl)cc1Cl)c(=O)n2C was read as CSN inh 4.6, NadD block -1.2, TPT1 inhibitor -3.0, Rpn11 block -3.1, HNF4A DNA FP 5.7 and PP1 inh 2.7.
`N#CCCn1cc(/C=N/NC(N)=S)c(-c2ccccc2)n1` gave CSN inh 106.6*, NadD block -2.0, TPT1 inhibitor 1.4, Rpn11 block -3.3, HNF4A DNA FP -2.9 and PP1 inh 0.6.
Screening CCOC(=O)c1c(C)[nH]c(C(=O)OCC(=O)N(CC)c2c(N)n(Cc3ccccc3)c(=O)[nH]c2=O)c1C returned CSN inh 2.3, NadD block 6.1, Rpn11 block 7.5 and HNF4A DNA FP 3.8.
Screening CCCCN(CCCC)c1nc2ccccc2nc1C(C#N)C(=O)NCCCOC (centres undefined) returned CSN inh 98.8*, NadD block -5.4, TPT1 inhibitor 7.7, HNF4A DNA FP -0.8 and PP1 inh -5.3.
Cc1cc(C)nc(NN2C(=O)/C(=C/c3ccccc3)SC2=S)n1 was read as CSN inh -3.7, NadD block -6.2, TPT1 inhibitor -0.6, Rpn11 block 5.0, HNF4A DNA FP 1.1 and PP1 inh 2.4.
O=S(=O)(Nc1ccc(N2CCCCC2)cc1)c1cccs1 was read as CSN inh 0.2, NadD block 10.7, TPT1 inhibitor 0.5, Rpn11 block 5.6, HNF4A DNA FP -0.9 and PP1 inh 0.3.
Screening Cc1cc(C(=O)O)ccc1-n1c(C)ccc1C returned TPT1 inhibitor 13.4 and PP1 inh 27.4*.
COc1cc(C(=O)NC(C)c2cccc3ccccc23)cc(OC)c1OC (centres undefined) was read as CSN inh -0.3, NadD block -1.3, TPT1 inhibitor -0.7, Rpn11 block 1.9, HNF4A DNA FP -2.2 and PP1 inh -0.2.
C#CCOCCOCCOCCNc1nc(N2CCN(C(=O)[C@H](CCC(=O)O)n3cc(C(N)CO)nn3)CC2)nc(N2CCN(C(=O)[C@H](Cc3cc4ccccc4[nH]3)n3cc(C(N)[C@H](C)CC)nn3)CC2)n1 (some centres undefined) was read as CSN inh 4.0, NadD block 10.3, TPT1 inhibitor -2.1, Rpn11 block 3.0, HNF4A DNA FP 0.0 and PP1 inh -1.4.
